Measured values gathered from unrelated publications.
Compare with care: the assays were run in different laboratories.
Organism: Staphylococcus aureus
Effect on: microbial growth

With CNC(C)C1CCC(N)C(OC2C(N)CC(N)C(OC3OCC(C)(O)C(NC)C3O)C2O)O1 (stereo not shown) the MIC was 2 µg/mL (broth dilution).
[H]/N=C(\N/C(=N/[H])NCCCCCCNC(=N)NC(=N)Nc1ccc(Cl)cc1)Nc1ccc(Cl)cc1 has an MIC of 1 µM (MRSA USA300; drug-resistant strain).
For CC[C@H]1OC(=O)[C@H](C)[C@@H](O[C@H]2C[C@@](C)(OC)[C@@H](O)[C@H](C)O2)[C@H](C)[C@@H](O[C@@H]2O[C@H](C)C[C@H](N(C)C)[C@H]2O)[C@](C)(O)C[C@@H](C)CN(C)[C@H](C)[C@@H](O)[C@]1(C)O, the MIC was greater than 64 µg/mL (broth dilution; ATCCBAA44 BAA44).
CC[C@H]1OC(=O)[C@H](C)[C@@H](O[C@H]2C[C@@](C)(OC)[C@@H](O)[C@H](C)O2)[C@H](C)[C@@H](O[C@@H]2O[C@H](C)C[C@H](N(C)C)[C@H]2O)[C@](C)(O)C[C@@H](C)/C(=N\OCOCCOC)[C@H](C)[C@@H](O)[C@]1(C)O has an MIC of 4 µg/mL (agar dilution; ATCC29213).
Cc1ccc2[nH]nc(-c3nnc(Nc4ccc(O)cc4)s3)c2c1 gave an MIC of 18.3 µg/mL (ATCC29213).
For CC(=O)c1ccc2cc(S(=O)(=O)NCc3ccccc3)ccc2c1, the MIC was 40000 µg/mL (broth dilution; ATCC25923).
With CC[C@H]1OC(=O)[C@H](C)[C@@H](O[C@H]2C[C@@](C)(OC)[C@@H](O)[C@H](C)O2)[C@H](C)[C@@H](O[C@@H]2O[C@H](C)C[C@H](N(C)C)[C@H]2O)[C@](C)(O)C[C@@H](C)C(=O)[C@H](C)[C@@H](O)[C@]1(C)O the MIC was greater than 64 µg/mL (broth dilution; USA300).
For COc1c(N2C[C@@H]3CCCN[C@@H]3C2)c(F)cc2c(=O)c(C(=O)O)cn(C3CC3)c12, the MIC was 0.125 µg/mL (broth dilution; ATCC33591 MRSA).
CN1CCN(CCNCc2cc3cc(-c4ccccc4)ccc3nc2SCc2ccccc2)CC1 gave an MIC of 8 µg/mL (broth dilution).
COc1c(N2C[C@@H]3CCCN[C@@H]3C2)c(F)cc2c(=O)c(C(=O)O)cn(C3CC3)c12 has an MIC of 0.5 µg/mL (agar dilution; ATCC43300).
The MIC of CC[C@H]1OC(=O)[C@H](C)[C@@H](O[C@H]2C[C@@](C)(OC)[C@@H](O)[C@H](C)O2)[C@H](C)[C@@H](O[C@@H]2O[C@H](C)C[C@H](N(C)C)[C@H]2O)[C@](C)(O)C[C@@H](C)CN(C)[C@H](C)[C@@H](O)[C@]1(C)O is reported as less than 98 µg/mL (ATCC29213).
For N=c1sc(C(=O)c2ccc(Nc3cnccn3)cc2)nn1-c1ccc([N+](=O)[O-])cc1, the MIC was 3.12 µg/mL (broth dilution; ATCC25923).
The MIC of CC(=O)NC[C@H]1CN(c2ccc(N3CCOCC3)c(F)c2)C(=O)O1 is reported as 2 µg/mL (agar dilution; ATCC43300).
The MIC of C[C@@H](O)[C@H]1C(=O)N2C(C(=O)O)=C(S[C@@H]3CN[C@H](C(=O)N(C)C)C3)[C@H](C)[C@H]12 is reported as 0.06 µg/mL (ATCC29213 MSSA; drug-resistant strain).
N#CC(C#N)=C1SC(C(=O)c2ccc(Nc3cnccn3)cc2)=NN1c1ccc([N+](=O)[O-])cc1 gave an MIC of 3.12 µg/mL (broth dilution; ATCC25923).
The MIC of COc1cc2cc(CNCCN3CCN(C)CC3)c(SCc3ccccc3)nc2c(OC)c1OC is reported as 128 µg/mL (broth dilution).
CCCCCCC#Cc1cncc(-c2nnc(SCc3cc([N+](=O)[O-])cc([N+](=O)[O-])c3)n2C2CCNCC2)c1 has an MIC of 8 µg/mL (broth dilution; MRSA).
With C=C[C@]1(C)C[C@@H](OC(=O)CS[C@@H]2C[C@H]3CC[C@@H](C2)N3C)[C@]2(C)[C@H](C)CC[C@]3(CCC(=O)[C@H]32)[C@@H](C)[C@@H]1O the MIC was 0.0312 µg/mL (agar dilution; ATCC25923).
The MIC of CCC[C@@H]1C[C@@H](C(=O)N[C@@H]([C@H]2O[C@H](SC)[C@H](O)[C@@H](O)[C@H]2O)[C@@H](C)O)N(C)C1 is reported as greater than 64 µg/mL (broth dilution; ATCCBAA44 BAA44).
CN[C@H](CC(C)C)C(=O)N[C@H]1C(=O)N[C@@H](CC(N)=O)C(=O)N[C@H]2C(=O)N[C@H]3C(=O)N[C@H](C(=O)N[C@H](C(=O)O)c4cc(O)cc(O)c4-c4cc3ccc4O)[C@H](O[C@H]3C[C@](C)(N)[C@@H](O)[C@H](C)O3)c3ccc(c(Cl)c3)Oc3cc2cc(c3O[C@@H]2O[C@H](CO)[C@@H](O)[C@H](O)[C@H]2O[C@H]2C[C@](C)(NCc3ccc(-c4ccc(Cl)cc4)cc3)[C@@H](O)[C@H](C)O2)Oc2ccc(cc2Cl)[C@H]1O has an MIC of 2 µM (broth dilution).
For CN[C@H](CC(C)C)C(=O)N[C@H]1C(=O)N[C@@H](CC(N)=O)C(=O)N[C@H]2C(=O)N[C@H]3C(=O)N[C@H](C(=O)N[C@H](C(=O)O)c4cc(O)cc(O)c4-c4cc3ccc4O)[C@H](O)c3ccc(c(Cl)c3)Oc3cc2cc(c3O[C@@H]2O[C@H](CO)[C@@H](O)[C@H](O)[C@H]2O[C@H]2C[C@](C)(N)[C@H](O)[C@H](C)O2)Oc2ccc(cc2Cl)[C@H]1O, the MIC was 0.67 µM (broth dilution; ATCC29213).
CN[C@H](CC(C)C)C(=O)N[C@H]1C(=O)N[C@@H](CC(N)=O)C(=O)N[C@H]2C(=O)N[C@H]3C(=O)N[C@H](C(=O)N[C@H](C(=O)O)c4cc(O)cc(O)c4-c4cc3ccc4O)[C@H](O)c3ccc(c(Cl)c3)Oc3cc2cc(c3O[C@@H]2O[C@H](CO)[C@@H](O)[C@H](O)[C@H]2O[C@H]2C[C@](C)(N)[C@H](O)[C@H](C)O2)Oc2ccc(cc2Cl)[C@H]1O has an MIC of 0.5 µg/mL (agar dilution; ATCC25923).
With CCN1CCC(CCNCc2cc3cc(-c4ccccc4)ccc3nc2SCc2ccccc2)CC1 the MIC was 4 µg/mL (broth dilution).
CN[C@H](CC(C)C)C(=O)N[C@H]1C(=O)N[C@@H](CC(N)=O)C(=O)N[C@H]2C(=O)N[C@H]3C(=O)N[C@H](C(=O)N[C@H](C(=O)O)c4cc(O)cc(O)c4-c4cc3ccc4O)[C@H](O)c3ccc(c(Cl)c3)Oc3cc2cc(c3O[C@@H]2O[C@H](CO)[C@@H](O)[C@H](O)[C@H]2O[C@H]2C[C@](C)(N)[C@H](O)[C@H](C)O2)Oc2ccc(cc2Cl)[C@H]1O gave an MIC of 1 µg/mL (broth dilution; USA300).
CCCCCCC#Cc1cncc(-c2nnc(SCc3ccc([N+](=O)[O-])cc3)n2CCCN)c1 gave an MIC of 8 µg/mL (broth dilution; ATCC29213).
For Cc1ccc2[nH]nc(-c3nnc(Nc4ccc(Cl)cc4)s3)c2c1, the MIC was 44.5 µg/mL (ATCC29213).
N=c1sc(C(=O)c2ccc(Nc3cnccn3)cc2)nn1-c1ccccc1 gave an MIC of 50 µg/mL (broth dilution; ATCC25923).
For CCCCCCCCCCCC[N+](C)(C)Cc1ccccc1, the MIC was 4 µM (MSSA).
For N#CC(C#N)=C1SC(C(=O)c2ccc(Nc3cnccn3)cc2)=NN1c1ccccc1, the MIC was 50 µg/mL (broth dilution; ATCC25923).
O=C(N[C@H](CO)[C@H](O)c1ccc([N+](=O)[O-])cc1)C(Cl)Cl gave an MIC of 64 µg/mL (broth dilution).
The MIC of CC1(C)S[C@@H]2[C@H](NC(=O)[C@H](N)c3ccccc3)C(=O)N2[C@H]1C(=O)O is reported as 0.5 µg/mL (agar dilution; ATCC25923).
With O=C(O)c1cn(C2CC2)c2cc(N3CCNCC3)c(F)cc2c1=O the MIC was 6.25 µM (broth dilution; ATCC25923; 16 h).
For Cc1ccc2[nH]nc(-c3nnc(Nc4ccc(F)cc4)s3)c2c1, the MIC was 18.3 µg/mL (ATCC29213).
With COc1ccc(C=NNC(=O)CSc2nc3c(C)cccc3c(=O)n2-c2ccccc2)cc1OS(C)(=O)=O the MIC was 12.5 µg/mL (broth dilution).
With CN1CCN(CCNCc2cc3cc(Br)ccc3nc2SCc2ccccc2)CC1 the MIC was 16 µg/mL (broth dilution).
With CCCCCCC#Cc1cncc(-c2nnc(SCc3ccc([N+](=O)[O-])o3)n2CCCN)c1 the MIC was greater than 64 µg/mL (broth dilution; ATCC29213).
The MIC of Cc1cc(Nc2nnc(-c3n[nH]c4ccc(C)cc34)s2)cc([N+](=O)[O-])c1 is reported as 78 µg/mL (ATCC29213).
CCCCCCCCN=c1ccn(CCCCCCCCCCn2ccc(=NCCCCCCCC)cc2)cc1 has an MIC of 0.5 µM (MSSA).
The MIC of CCCCCCC#Cc1cncc(-c2nnc(SCc3ccc(Cl)cc3)n2CCCN)c1 is reported as 8 µg/mL (broth dilution; ATCC29213).
CC(=O)NC[C@H]1CN(c2ccc(N3CCOCC3)c(F)c2)C(=O)O1 gave an MIC of 1 µg/mL (broth dilution; USA300).
